Measurements from PubChem BioAssay AID492951 (Molecular Libraries Program, Specialized Chemistry Center, …, 2010).
A number with no mark means an inactive call. Calls of active or inactive are those of the source.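 Rule for the calls: active = inhibition above 10%; inactive = the rest.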

Biological target: Hexokinase-4 (Homo sapiens) (UniProt P35557)
Assay: human glucokinase inhibition, counter-screen for TbHK1 inhibitor project, biochemical, recombinant hGlck (AID 492951)
Conditions: G6PDH-coupled NADH absorbance 340 nm, at 10 µM; hits give high values
Summary of the method: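 Technique – A340 of NADH · Material – recombinant human glucokinase, G6PDH-coupled · Medium – TEA buffer pH 7.9 with 3.3 mM MgCl2, 0.75 mM NAD+ · Doses – single final test compound dose of 10 µM · Repeats – three replicates per compound · Times – 10 min preincubation at room temperature · Also added – glucose 20 mM and ATP 1 mM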

Sequence of Hexokinase-4 (Homo sapiens) (P35557 whole entry, looked up): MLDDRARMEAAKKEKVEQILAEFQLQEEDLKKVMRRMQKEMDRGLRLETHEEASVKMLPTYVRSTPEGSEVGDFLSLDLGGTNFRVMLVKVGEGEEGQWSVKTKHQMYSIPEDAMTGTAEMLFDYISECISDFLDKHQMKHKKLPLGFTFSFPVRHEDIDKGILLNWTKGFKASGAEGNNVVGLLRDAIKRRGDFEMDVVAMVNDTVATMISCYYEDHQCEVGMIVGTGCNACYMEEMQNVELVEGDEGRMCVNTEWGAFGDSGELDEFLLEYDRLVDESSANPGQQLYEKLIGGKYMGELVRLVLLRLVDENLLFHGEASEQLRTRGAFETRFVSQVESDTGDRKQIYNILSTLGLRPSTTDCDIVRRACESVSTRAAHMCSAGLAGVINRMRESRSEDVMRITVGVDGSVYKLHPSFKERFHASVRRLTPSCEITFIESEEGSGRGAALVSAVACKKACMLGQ

Compound	inhibition	outcome
O=c1c(O)c(-c2ccc(O)c(O)c2)oc2cc(O)cc(O)c12	68.9% (active)	
COc1ccc(C(=O)Nc2ccc(Cl)cc2C(=O)O)cc1		inactive
O=c1c2c(Br)cccc2sn1-c1ccccc1	12.5% (active)	
Cn1sc(=O)c2ccccc21	56.2% (active)	
COc1ccc2c(=O)n(-c3ccccc3)sc2c1		inactive
O=C(Cn1sc2ccccc2c1=O)N1CCCCC1		inactive
O=C(Nc1cc(Cl)ccc1C(=O)O)c1ccc(I)cc1	22.9% (active)	
COc1ccc(-c2cc3ccccc3[nH]2)cc1	30.3% (active)	
O=C(Nc1cc(Cl)ccc1C(=O)O)c1ccc2c(c1)OCO2		inactive
COc1ccccc1NC(=O)Cn1sc2ccccc2c1=O	8.4%	
O=C(Cn1sc2ccccc2c1=O)Nc1ccc(Cl)cc1		inactive
O=C(Cn1sc2ccccc2c1=O)NCc1ccccc1		inactive
COc1ccc(NC(=O)c2ccc(Cl)cc2C(=O)O)cc1		inactive
COc1ccc(C(=O)NC(CC(=O)O)c2ccccc2)cc1 (stereo unspecified)	4%	
O=c1c(Br)csn1-c1ccc(Br)cc1	32.2% (active)	
CC(C)(C)c1ccc(C(=O)Nc2cc(Cl)ccc2O)cc1		inactive
COc1ccc2sn(-c3ccccc3)c(=O)c2c1	13.6% (active)	
CCOC(=O)c1ccncc1NC(=O)c1ccc(OC)cc1		inactive
O=C(Nc1cc(Cl)ccc1C(=O)O)c1ccc(C(F)(F)F)cc1		inactive
O=C(Cn1sc2ccccc2c1=O)Nc1ccccc1Br	9%	
O=C(Nc1cc(Cl)ccc1C(=O)O)c1ccc2ccccc2c1	11.5% (active)	
O=c1c2ccc(Br)cc2sn1-c1ccccc1	33.8% (active)	
O=c1c2cc(C(F)(F)F)ccc2sn1-c1ccccc1	45.7% (active)	
O=C(c1ccccc1)n1sc2ccccc2c1=O		inactive
COc1ccc(S(=O)(=O)Nc2cc(Cl)ccc2C(=O)O)cc1		inactive
Cc1ccc(C(=O)Nc2cc(Cl)ccc2C(=O)O)cc1		inactive

Compound	inhibition	outcome
COc1cccc(C(=O)Nc2cc(Cl)ccc2C(=O)O)c1		inactive
O=C(Nc1cc(Cl)ccc1C(=O)O)c1ccc(C2CCCC2)cc1	21.1% (active)	
CCOC(=O)Cn1sc2ccccc2c1=O		inactive
COc1ccc(C(=O)Nc2cccc(Cl)c2)cc1		inactive
O=c1c2ccccc2sn1-c1ccccc1F	28.9% (active)	
O=C(Cn1sc2ccccc2c1=O)Nc1ccccc1I	14.5% (active)	
COc1ccc(C(=O)Nc2cc(Cl)c(C)cc2C(=O)O)cc1	17.6% (active)	
O=C1c2ccccc2S(=O)N1c1cccc(F)c1 (stereo unspecified)	8.84%	
COc1ccc(C(=O)N(C)c2cc(Cl)ccc2C(=O)O)cc1	6.7%	
CC(C)(C)c1ccc(C(=O)Nc2cc(Cl)ccc2-c2nn[nH]n2)cc1	28.4% (active)	
O=C(Nc1cc(Cl)ccc1C(=O)O)c1ccc2c(c1)CCC2	12.2% (active)	
CCC(C)(C)c1ccc(C(=O)Nc2cc(Cl)ccc2C(=O)O)cc1	26% (active)	
O=C(Nc1cc(Cl)ccc1C(=O)O)c1ccc(C2CCC2)cc1	35.4% (active)	
CCOc1ccc(C(=O)Nc2cc(Cl)ccc2C(=O)O)cc1	9.4%	
COC(=O)c1ccc(Cl)cc1NC(=O)c1ccccc1OC		inactive
COc1ccc(C(=O)Nc2cc(OC)ccc2C(=O)O)cc1	6.9%	
O=C(NCc1ccccc1)n1sc2ccccc2c1=O	38.3% (active)	
COc1ccc(C(=O)Nc2cc(Cl)ccc2C(=O)O)cn1		inactive
COc1ccc(C(=O)Nc2cc(Cl)ccc2C#N)cc1		inactive
COc1ccc(-c2nc3c(Cl)c(Cl)ccc3c(=O)o2)cc1	9.2%	
CC(C)(C)c1ccc(C(=O)Nc2cc(Cl)c(F)cc2C(=O)O)cc1		inactive
COc1ccc(NC(=O)Cn2sc3ccccc3c2=O)cc1		inactive
CC(C)(C)c1ccc(C(=O)Nc2cc(Br)ccc2C(=O)O)cc1	26.2% (active)	
O=c1cc(-c2ccccc2)sn1-c1ccccc1		inactive
CC1(c2ccc(C(=O)Nc3cc(Cl)ccc3C(=O)O)cc2)CC1		inactive
CC(C)c1cccc(C(=O)Nc2cc(Cl)ccc2C(=O)O)c1		inactive

Compound	inhibition	outcome
O=c1c2ccccc2on1-c1ccccc1		inactive
Cn1sc2ccccc2c1=O		inactive
O=C(Nc1cc(Cl)ccc1C(=O)O)c1ccc(Cc2ccccc2)cc1		inactive
O=C(Nc1cc(Cl)ccc1C(=O)O)c1ccncc1		inactive
COc1ccc(C(=O)Nc2ccccc2C(=O)O)cc1		inactive
CN(C)c1ccc(C(=O)Nc2cc(Cl)ccc2C(=O)O)cc1		inactive
O=c1c2ccc(F)cc2sn1-c1ccccc1	37.8% (active)	
O=C(Cn1sc2ccccc2c1=O)N1CCOCC1		inactive
N#Cc1ccc2sn(-c3ccccc3)c(=O)c2c1	4.3%	
Cc1ccc(NC(=O)Cn2sc3ccccc3c2=O)cc1	2.1%	
COc1ccc(C(=O)Nc2cc(F)ccc2C(=O)O)cc1		inactive
O=C(O)c1ccc(Cl)cc1NC(=O)c1coc2ccccc12		inactive
COC(=O)c1ccc(Cl)cc1NC(=O)c1ccc(OC)cc1	18.2% (active)	
O=c1c2cc(F)ccc2sn1-c1ccc(Cl)cc1	40% (active)	
Cn1c2ccccc2c(=O)n1-c1ccccc1		inactive
O=C(CCn1sc2ccccc2c1=O)Nc1ccccc1		inactive
O=C(Nc1cc(Cl)ccc1C(=O)O)c1ccccc1		inactive
Cc1ccc(-n2sc3ccccc3c2=O)cc1	26.1% (active)	
O=C1c2cc(Br)ccc2S(=O)N1c1ccccc1 (stereo unspecified)		inactive
CCCCCCC(=O)Nc1cc(Cl)ccc1C(=O)O		inactive
CC(C)(C)c1ccc(C(=O)Nc2cc(Cl)ccc2C(=O)O)cc1		inactive
COc1ccc(C(=O)NC(C(=O)O)c2ccccc2)cc1 (stereo unspecified)		inactive
COC(=O)c1ccc(Cl)cc1NC(=O)c1ccc(Cl)cc1		inactive
O=C(Nc1cc(Cl)ccc1C(=O)O)c1ccc(Cl)cc1		inactive
